Assay results reported in ChEMBL document CHEMBL3244153, “Synthesis of arabinofuranosyl derivatives of 3-deazaguanine” (J Med Chem, 1979).

Tests used:
[1] = system: Sarcoma-180; experiment: Antitumor activity against mouse Sarcoma 180 cells allografted in mouse assessed as reduction in tumor growth at 100 mg/kg, ip qd for 8 days measured one day after last treatment relative to control; type: functional; conditions: Sarcoma-180, ip, route intraperitoneal, read-out: TGI
In short: (§1)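 Female CD mice (18-20 g) implanted subcutaneously with 3×10^7 Sarcoma 180 tumor cells in the right ventrolateral area. Doses tested were 100, 50, 25 and 12.5 mg/kg.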

[2] = system: Mus musculus; experiment: Toxicity in mouse allografted with mouse Sarcoma 180 cells assessed as mortality at 100 mg/kg, ip qd for 8 days measured one day after last treatment relative to control; type: organism-based; parameters: dose 100 mg/kg, route intraperitoneal; conditions: in vivo, 192 h; in short: as §1
[3] = system: Mus musculus; experiment: Toxicity in mouse allografted with mouse Sarcoma 180 cells assessed as mortality at 25 mg/kg, ip qd for 8 days measured one day after last treatment relative to control; type: organism-based; parameters: dose 25 mg/kg, route intraperitoneal; conditions: in vivo, 192 h; in short: as §1
[4] = system: Mus musculus; experiment: Toxicity in mouse allografted with mouse Sarcoma 180 cells assessed as mortality at 12.5 mg/kg, ip qd for 8 days measured one day after last treatment relative to control; type: organism-based; parameters: dose 12.5 mg/kg, route intraperitoneal; conditions: in vivo, 192 h; in short: as §1
[5] = system: Sarcoma-180; experiment: Antitumor activity against mouse Sarcoma 180 cells allografted in mouse assessed as reduction in tumor growth at 50 mg/kg, ip qd for 8 days measured one day after last treatment relative to control; type: functional; conditions: Sarcoma-180, ip, route intraperitoneal, read-out: TGI; in short: as §1
[6] = system: Mus musculus; experiment: Toxicity in mouse allografted with mouse Sarcoma 180 cells assessed as mortality at 50 mg/kg, ip qd for 8 days measured one day after last treatment relative to control; type: organism-based; parameters: dose 50 mg/kg, route intraperitoneal; conditions: in vivo, 192 h; in short: as §1
[7] = system: Sarcoma-180; experiment: Antitumor activity against mouse Sarcoma 180 cells allografted in mouse assessed as reduction in tumor growth at 12.5 mg/kg, ip qd for 8 days measured one day after last treatment relative to control; type: functional; conditions: Sarcoma-180, ip, route intraperitoneal, read-out: TGI; in short: as §1
[8] = system: Sarcoma-180; experiment: Antitumor activity against mouse Sarcoma 180 cells allografted in mouse assessed as reduction in tumor growth at 25 mg/kg, ip qd for 8 days measured one day after last treatment relative to control; type: functional; conditions: Sarcoma-180, ip, route intraperitoneal, read-out: TGI; in short: as §1

| SMILES | inhibition in vivo at 100 mg/kg [1] [%] | Activity [2] | Activity [3] | Activity [4] | inhibition in vivo at 50 mg/kg [5] [%] | Activity [6] | inhibition in vivo at 12.5 mg/kg [7] [%] | inhibition in vivo at 25 mg/kg [8] [%] |
| --- | --- | --- | --- | --- | --- | --- | --- | --- |
| Nc1cc2c(ncn2[C@@H]2O[C@H](CO)[C@@H](O)[C@@H]2O)c(=O)[nH]1 | 16 | Non-toxic |  |  |  |  |  |  |
| Nc1cc2c(ncn2[C@H]2O[C@H](CO)[C@@H](O)[C@@H]2O)c(=O)[nH]1 | 24.2 | Non-toxic |  |  |  |  |  |  |
| Nc1cc2ncn([C@@H]3O[C@H](CO)[C@@H](O)[C@@H]3O)c2c(=O)[nH]1 | 5.6 | Non-toxic |  |  |  |  |  |  |
| Nc1cc2ncn([C@H]3O[C@H](CO)[C@@H](O)[C@@H]3O)c2c(=O)[nH]1 | 0 | Non-toxic |  |  |  |  |  |  |
| Nc1cc2nc[nH]c2c(=O)[nH]1 [DEZAGUANINE] | 89.6 | Toxic | Non-toxic | Non-toxic | 74.2 | Non-toxic | 46.2 | 78.2 |
